Test results from ChEMBL document CHEMBL4028886 (J Med Chem, 2017).
Activity calls are given as the source filed them. The calls are words filed in the database; no cut-off is given here.

What was measured:
Assay type in all cases: cell-based
[1] = molecular target: Sodium-dependent noradrenaline transporter (Homo sapiens, UniProt P23975); test: Inhibition of re-uptake of [3H]MPP+ at human NET expressed in HEK293 cells preincubated for 5 mins followed by […] addition measured after 3 min by liquid scintillation counting
Sequence of Sodium-dependent noradrenaline transporter (P23975 whole entry): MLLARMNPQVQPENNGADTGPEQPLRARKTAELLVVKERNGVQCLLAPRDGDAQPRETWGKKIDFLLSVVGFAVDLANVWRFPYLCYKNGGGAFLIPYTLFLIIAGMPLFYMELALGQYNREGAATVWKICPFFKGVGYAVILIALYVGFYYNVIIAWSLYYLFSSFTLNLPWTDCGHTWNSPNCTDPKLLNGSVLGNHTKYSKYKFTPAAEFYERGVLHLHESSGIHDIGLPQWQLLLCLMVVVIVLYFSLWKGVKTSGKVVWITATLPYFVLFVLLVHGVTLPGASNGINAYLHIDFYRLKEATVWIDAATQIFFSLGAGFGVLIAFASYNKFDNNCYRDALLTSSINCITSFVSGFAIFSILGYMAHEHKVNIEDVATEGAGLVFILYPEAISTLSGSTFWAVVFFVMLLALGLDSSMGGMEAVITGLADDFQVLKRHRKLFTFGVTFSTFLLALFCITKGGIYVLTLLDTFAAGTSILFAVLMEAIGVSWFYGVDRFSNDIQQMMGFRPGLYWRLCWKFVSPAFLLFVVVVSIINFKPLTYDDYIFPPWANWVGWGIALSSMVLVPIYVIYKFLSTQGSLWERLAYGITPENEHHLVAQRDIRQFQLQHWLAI
Outline: (§1)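 HEK293 cells stably expressing human DAT or NET, seeded on PDL-coated plates 24 h before. Preincubated 5 min in Krebs–HEPES buffer pH 7.3 with compound at 0.001 μM to 1 mM (DMSO stock diluted in buffer). Substrate then added: 0.2 μM [3H]dopamine for DAT, 1 min; 0.05 μM [3H]MPP+ for NET, 3 min. Room temperature. Uptake stopped with ice-cold buffer. Cells lysed in 1% SDS and counted by scintillation. Unspecific uptake defined with 10 μM mazindol. IC50 by nonlinear regression.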

[2] = molecular target: Sodium-dependent serotonin transporter (Homo sapiens, UniProt P31645); test: Inhibition of re-uptake of [3H]-5-HT at human SERT expressed in HEK293 cells preincubated for 5 mins followed by [3H]-dopamine addition measured after 1 min by liquid scintillation counting
Sequence of Sodium-dependent serotonin transporter (P31645 whole entry): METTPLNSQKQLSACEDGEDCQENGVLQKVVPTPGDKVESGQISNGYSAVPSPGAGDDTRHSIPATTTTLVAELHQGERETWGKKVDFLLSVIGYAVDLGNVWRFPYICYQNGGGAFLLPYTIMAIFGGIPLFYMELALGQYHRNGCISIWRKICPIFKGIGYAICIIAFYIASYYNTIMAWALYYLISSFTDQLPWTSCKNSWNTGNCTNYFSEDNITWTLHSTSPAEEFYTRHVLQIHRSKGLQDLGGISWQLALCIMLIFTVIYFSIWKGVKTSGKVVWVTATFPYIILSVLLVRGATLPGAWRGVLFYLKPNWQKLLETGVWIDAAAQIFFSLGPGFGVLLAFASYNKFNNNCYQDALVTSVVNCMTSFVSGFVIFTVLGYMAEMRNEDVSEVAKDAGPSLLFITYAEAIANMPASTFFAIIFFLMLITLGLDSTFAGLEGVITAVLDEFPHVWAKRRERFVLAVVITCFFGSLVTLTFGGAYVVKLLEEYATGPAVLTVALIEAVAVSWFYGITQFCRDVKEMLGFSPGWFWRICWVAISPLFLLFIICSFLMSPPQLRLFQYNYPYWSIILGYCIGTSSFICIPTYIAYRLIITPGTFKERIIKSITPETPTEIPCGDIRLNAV

[3] = molecular target: T1, Sodium-dependent dopamine transporter (Homo sapiens, UniProt Q01959); test: Inhibition of re-uptake of [3H]-dopamine at human DAT expressed in HEK293 cells preincubated for 5 mins followed by [3H]-dopamine addition measured after 1 min by liquid scintillation counting; outline: as §1
T1 sequence (Q01959 whole entry): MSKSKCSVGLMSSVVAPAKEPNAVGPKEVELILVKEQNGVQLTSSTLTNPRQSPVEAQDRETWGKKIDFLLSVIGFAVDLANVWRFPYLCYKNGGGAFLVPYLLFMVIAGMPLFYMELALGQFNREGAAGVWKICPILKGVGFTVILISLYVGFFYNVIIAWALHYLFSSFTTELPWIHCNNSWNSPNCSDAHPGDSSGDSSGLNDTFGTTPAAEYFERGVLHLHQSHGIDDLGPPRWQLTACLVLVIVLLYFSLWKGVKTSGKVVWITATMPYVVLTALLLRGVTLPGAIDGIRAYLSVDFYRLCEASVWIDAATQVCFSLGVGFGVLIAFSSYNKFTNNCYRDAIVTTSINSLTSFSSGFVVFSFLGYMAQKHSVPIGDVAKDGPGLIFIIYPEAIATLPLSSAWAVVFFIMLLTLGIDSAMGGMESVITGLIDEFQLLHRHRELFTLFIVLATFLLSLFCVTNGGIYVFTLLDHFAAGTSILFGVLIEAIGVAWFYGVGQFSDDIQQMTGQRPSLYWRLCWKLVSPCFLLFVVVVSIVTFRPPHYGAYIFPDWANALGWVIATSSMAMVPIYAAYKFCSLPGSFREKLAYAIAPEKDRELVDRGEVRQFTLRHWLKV

[4] = molecular target: T1, Sodium-dependent dopamine transporter; test: Displacement of [3H]WIN 35,428 from human DAT expressed in HEK293 cells at 2 and 4 uM after 30 mins in presence of increasing concentration of cocaine by liquid scintillation counting
Outline: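 Intact HEK-DAT cells on PDL-coated plates, in binding buffer (HEPES, NaCl, KCl, CaCl2, MgCl2, 10 μM ZnCl2, glucose, pH 7,3). Incubated with ~10 nM [3H]WIN 35,428, fixed concentrations of test compound and cocaine 0.001–1 μM, 30 min at 25 °C. Nonspecific binding defined with 30 μM mazindol. Cells lysed in 1% SDS and counted by scintillation. Reciprocal of bound (fmol) plotted against cocaine concentration as Dixon plot. Three experiments in triplicate, mean ± SD.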

| Structure (SMILES) | IC50 ([1]; read-out: IC50) [µM] | IC50 ([2]; hek293) | IC50 ([3]; read-out: IC50) [µM] | IC50 ([2]; read-out: IC50) [µM] | IC50 ([1]; hek293) | IC50 ([3]; hek293) | inhibition [4] |
| --- | --- | --- | --- | --- | --- | --- | --- |
| CC(C)c1nnsc1C[S+]([O-])C(c1ccccc1)c1ccccc1 (stereo unspecified) | 30 | Not Active | 69.1 | – | – | – | – |
| COc1cc(C)nc(C[S+]([O-])C(c2ccccc2)c2ccccc2)n1 (stereo unspecified) | 228 | Not Active | 90.5 | – | – | – | – |
| [O-][S+](Cc1sccc1Cl)C(c1ccccc1)c1ccccc1 (stereo unspecified) | 188 | Not Active | 4.9 | – | – | – | – |
| Cc1ccc(C(c2ccccc2)[S+]([O-])Cc2cccs2)cc1 (stereo unspecified) | 152 | – | 2 | 118 | – | – | – |
| [O-][S+](Cc1cccs1)C(c1ccccc1)c1ccc(Br)cc1 (stereo in doubt; 11c) | – | Not Active | 4.2 | – | Not Active | – | – |
| [O-][S+](Cc1ccc(Cl)s1)C(c1ccccc1)c1ccccc1 (stereo unspecified) | 68.4 | – | 12.8 | 57.2 | – | – | – |
| [O-][S@+](Cc1cccs1)[C@H](c1ccccc1)c1ccc(Br)cc1 | – | Not Active | 1.5 | – | Not Active | – | – |
| [O-][S+](Cc1cccs1)C(c1ccccc1)c1ccc(Br)cc1 (stereo in doubt; 11h) | – | – | 2.4 | – | – | – | – |
| Cc1cnc(C[S+]([O-])C(c2ccccc2)c2ccccc2)nc1 (stereo unspecified) | – | Not Active | 156 | – | Not Active | – | – |
| [O-][S+](Cc1cc(Br)cs1)C(c1ccccc1)c1ccccc1 (stereo unspecified) | – | – | 13.7 | 70.9 | Not Active | – | – |
| Cc1nnc(C[S+]([O-])C(c2ccccc2)c2ccccc2)s1 (stereo unspecified) | – | Not Active | – | – | Not Active | Not Active | – |
| [O-][S+](Cc1cc(C2CC2)on1)C(c1ccccc1)c1ccccc1 (stereo unspecified) | – | Not Active | 38.6 | – | Not Active | – | – |
| [O-][S+](Cc1ccncc1)C(c1ccccc1)c1ccccc1 (stereo unspecified) | – | Not Active | 63.5 | – | Not Active | – | – |
| COC1NN=C(C[S+]([O-])C(c2ccccc2)c2ccccc2)S1 (stereo unspecified) | 146 | Not Active | 108 | – | – | – | – |
| Cc1noc(C[S+]([O-])C(c2ccccc2)c2ccccc2)n1 (stereo unspecified) | – | Not Active | 56.7 | – | Not Active | – | – |
| [O-][S+](Cc1cccs1)C(c1ccc(Cl)cc1)c1ccc(Cl)cc1 (stereo unspecified) | – | Not Active | 7.2 | – | Not Active | – | – |

| Structure (SMILES) | IC50 ([1]; read-out: IC50) [µM] | IC50 ([2]; hek293) | IC50 ([3]; read-out: IC50) [µM] | IC50 ([2]; read-out: IC50) [µM] | IC50 ([1]; hek293) | IC50 ([3]; hek293) | inhibition [4] |
| --- | --- | --- | --- | --- | --- | --- | --- |
| NC(=O)C[S+]([O-])C(c1ccccc1)c1ccccc1 (stereo unspecified) [MODAFINIL] | 284 | – | – | – | – | – | – |
| [O-][S+](Cc1nc(O)cc(C(F)(F)F)n1)C(c1ccccc1)c1ccccc1 (stereo unspecified) | – | Not Active | 40.4 | – | Not Active | – | – |
| [O-][S+](Cc1cccs1)C(c1ccc(F)cc1)c1ccc(F)cc1 (stereo unspecified) | 113 | – | 4 | 120 | – | – | – |
| [O-][S+](Cc1nc(C(F)(F)F)no1)C(c1ccccc1)c1ccccc1 (stereo unspecified) | 71 | – | 43.7 | 209 | – | – | – |
| [O-][S+](Cc1csc(Br)c1)C(c1ccccc1)c1ccccc1 (stereo unspecified) | 67.2 | – | 16.6 | 44.7 | – | – | – |
| [O-][S+](Cc1ccsc1Br)C(c1ccccc1)c1ccccc1 (stereo unspecified) | 144 | – | 29.3 | 59.6 | – | – | – |
| [O-][S+](Cc1cccs1)C(c1ccccc1)c1ccc(Br)cc1 (stereo in doubt; 11g) | – | – | 3.7 | – | – | – | – |
| Cc1cc(C[S+]([O-])C(c2ccccc2)c2ccccc2)nc(C)n1 (stereo unspecified) | 768 | Not Active | 82.6 | – | – | – | – |
| Cc1scc(C[S+]([O-])C(c2ccccc2)c2ccccc2)c1C (stereo unspecified) | – | Not Active | 284 | – | Not Active | – | – |
| Cc1cc(O)nc(C[S+]([O-])C(c2ccccc2)c2ccccc2)n1 (stereo unspecified) | – | Not Active | 109 | – | Not Active | – | – |
| [O-][S+](Cc1ccsc1)C(c1ccccc1)c1ccccc1 (stereo unspecified) | 57.6 | Not Active | 3 | – | – | – | – |
| [O-][S@@+](Cc1cccs1)[C@@H](c1ccccc1)c1ccc(Br)cc1 | – | Not Active | 4.1 | – | Not Active | – | – |
| O=c1[nH]nc(C[S+]([O-])C(c2ccccc2)c2ccccc2)s1 (stereo unspecified) | 85.7 | Not Active | 38.1 | – | – | – | – |
| Cc1nc(O)cc(C[S+]([O-])C(c2ccccc2)c2ccccc2)n1 (stereo unspecified) | – | Not Active | 3.1 | – | Not Active | – | Active |
| Cc1ccc(C(c2ccc(C)cc2)[S+]([O-])Cc2cccs2)cc1 (stereo unspecified) | – | Not Active | 5.8 | – | Not Active | – | – |
| COc1ccnc(C[S+]([O-])C(c2ccccc2)c2ccccc2)c1OC (stereo unspecified) | – | Not Active | – | – | Not Active | Not Active | – |
